Bioassay records as filed in PubChem.
CDK5 p35 inh = CDK5/p35 (human) kinase inhibition; Q00535+Q15078; Recombinant CDK5/p35, ADP-Glo luminescence, 60 min; inhibition, % at 10 µM; 330,000 tested, 0.01% active; AID 488839;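 active means highest replicate inhibition of at least 50% and at least 75% of replicates reaching 50%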
dFosB act-1 = activators of mouse delta FosB homodimer; purified delta FosB, TAMRA-CDK5 oligo fluorescence polarization; percent of positive-control signal above neutral wells; 340,000 tested, 0.99% active; activation, % at 25 µM; P13346;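 active means mean activation above about 17%, with every replicate also reaching it, limit read from the data, passing the limit was not always enough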
Target sequence (P13346 whole entry, looked up): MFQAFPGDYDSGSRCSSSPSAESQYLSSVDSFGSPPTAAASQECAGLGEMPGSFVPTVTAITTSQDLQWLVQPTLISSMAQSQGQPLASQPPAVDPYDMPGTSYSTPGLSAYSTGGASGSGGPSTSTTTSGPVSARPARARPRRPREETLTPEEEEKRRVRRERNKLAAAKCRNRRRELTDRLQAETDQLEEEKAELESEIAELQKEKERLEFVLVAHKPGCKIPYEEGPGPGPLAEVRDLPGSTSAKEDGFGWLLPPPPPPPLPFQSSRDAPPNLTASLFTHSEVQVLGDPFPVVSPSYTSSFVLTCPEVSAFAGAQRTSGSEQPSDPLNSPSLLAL
SR-BI DiI inh = blocks mouse SR-BI lipid uptake from DiI-HDL; Q61009; ldlA[mSR-BI] CHO cells, DiI-HDL uptake fluorescence, 3 h; inhibition, % at 12.5 µM; 320,000 tested, 0.96% active; AID 488896;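 active means mean replicate inhibition of at least 70% and a set share of replicates each scoring 70 or more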
SR-BI DiI-HDL act = SR-BI HDL lipid transfer activation; activation, % at 12.5 µM; CHO ldlA[mSR-BI] cells, DiI-HDL uptake fluorescence, 3 h; 100 = double the neutral-control signal; AID 504775; 320,000 tested, 0.096% active;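 active means mean replicate activation of at least 60% and every replicate at or above 60%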
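system = CHO ldlA[mSR-BI] cells, LDL receptor-null, SR-BI overexpressing | medium = Ham's F12 with 0.5% BSA, HEPES 25 mM, pH 7.4 | probe or stimulus = DiI-HDL 10 µg/mL | compound dosing = single-point compound dose | incubation = compound exposure 3 h, 37 °C | technique = DiI fluorescence, bottom read | read-out = cell-associated DiI fluorescence as measure of HDL uptake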
dFosB act-2 = delta FosB (mouse) homodimer activation; shares compounds with dFosB act-1; 2,400 tested, under 10 active; activation, % at 24.9 µM; purified delta FosB, TAMRA-CDK5 oligo fluorescence polarization; normalised: neutral wells 0, positive control 100;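 active means highest replicate activation at or above 34% and every replicate reaching that threshold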;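 further: higher polarization means more probe DNA bound by delta FosB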
Hits are given with their value; i = inactive; ? = inconclusive; nt = no result shown. This is a sample that favours compounds with a hit; in the whole collection about 2% have one here.

SMILES	CDK5 p35 inh	dFosB act-1	SR-BI DiI inh	SR-BI DiI-HDL act	dFosB act-2
COc1ccc(/C=C2/SC(=O)N(CC(=O)NCCC(C)C)C2=O)cc1OC	i	17	i	i	i
CC(C)C[C@H]1CNC(=S)N1CC1CCCN1C[C@H](CC(C)C)N1C[C@H](Cc2ccc(O)cc2)N(CC2CCCCC2)C1=S (stereo partly drawn)	i	27	i	i	i
Cc1ccccc1C(=O)Nc1nnc(CC(=O)N/N=C/c2ccco2)s1	i	40	nt	nt	i
COc1ccc(-n2nc(C(=O)NCC(=O)Nc3cccc(Cl)c3)c3ccccc3c2=O)cc1	i	39	i	i	i
O=C(CN(C(=O)CNC(=O)c1ccco1)c1ccccc1F)NC1CCCCC1	i	i	i	i	nt
COc1ccc(-n2c(-c3ccc(Cl)cc3)c[n+]3c2CCc2ccccc2-3)cc1	i	i	i	i	nt
Cc1ccccc1C(=O)N1CCC(C(=O)N2CCCc3ccccc32)CC1	i	i	i	i	nt
O=C(Nc1cccnc1)c1cccc(-c2cc3ccccc3oc2=O)c1	i	46	i	i	i
Cc1ccc2nc(NC(=O)c3cccs3)sc2c1	i	i	i	i	nt
NNC(=O)Cn1c(-c2nonc2N)nc2ccccc21	i	i	i	i	nt
COC(=O)[C@@]1(C)[C@H]2C(=O)N(C)C(=O)[C@H]2[C@H]2CN=C(SCc3ccc(Cl)cc3)N21	i	i	i	i	nt
CCOC(=O)c1c(C)[nH]c(C(=O)OC(C)C(=O)NC2CCCCC2C)c1C (stereo not drawn)	i	49.0	i	i	i
CCOC(=O)CN(C#N)c1nc(N(C)C)nc(N(C)C)n1	i	i	nt	nt	nt
Cc1nc(N2CCN(C)CC2)c2c(C)c(C(=O)Nc3ccc(C)c(F)c3)sc2n1	i	i	i	i	nt
O=C(c1ccc(NC(=S)NCc2ccc(Cl)cc2)cc1)N1CCCCC1	i	30	i	i	i
Cc1ccc(NC(=O)CSc2nnc(NC(=O)C3CC3)s2)cc1	i	31	i	i	i
COc1ccc(C(=O)Cn2cnc3ccc(Cl)cc3c2=O)cc1F	i	26	i	i	i
CN(CC(=O)Nc1cccc(Cl)c1)S(=O)(=O)c1ccc2c(c1)n(C)c(=O)c(=O)n2C	i	46	i	i	i
N#CCC(=O)N/N=C/c1cn(Cc2ccc(Cl)c(Cl)c2)c2ccccc12	i	51	i	i	i
CC(=O)c1c(C)[nH]c(C(=O)OCc2c(F)cccc2Cl)c1C	i	21	i	i	i
Cc1cc(C)cc(NC(=O)CSc2nnc(NC(=O)C3CC3)s2)c1	i	28	i	i	i
O=c1cc(NCc2ccc3c(c2)OCO3)[nH]c(=O)n1-c1ccc(Cl)cc1	i	20	i	i	i
CC(NC(=O)c1cc(S(=O)(=O)N(C)C)ccc1Cl)c1ccc(-n2ccnc2)cc1 (stereo not drawn)	i	i	i	i	nt
COc1ccc(C(=O)Nc2ccc(Oc3nc(C)nc4sc(-c5ccccc5)cc34)cc2)cc1OC	i	34	i	i	i
N#Cc1c(-c2ccccc2F)cc(C2CC2)nc1SCC(=O)c1cccs1	i	i	i	i	nt
SMILES	CDK5 p35 inh	dFosB act-1	SR-BI DiI inh	SR-BI DiI-HDL act	dFosB act-2
Cc1ccc(SCC(=O)OCC(=O)N(CC(C)C)c2c(N)n(Cc3ccccc3)c(=O)[nH]c2=O)cc1C	i	33	i	i	i
COC(=O)c1cn(C(=O)c2ccc(OC)cc2)c2ccccc12	i	i	i	i	nt
COc1ccc(-c2ccc(/C=N/NC(=O)c3cccnc3)o2)c([N+](=O)[O-])c1	i	50	i	i	i
CCOC(=O)c1c(C)[nH]c(C)c1-c1ccccc1OC	i	i	i	i	nt
COc1cc(OC)cc(C(=O)Nc2cccc(-c3ccc(N4CCOCC4)nn3)c2)c1	i	20.3	i	i	i
CNc1c(NS(=O)(=O)c2ccc(OC)c(Cl)c2)c(=O)oc2ccccc12	i	65	i	i	i
CC(CNC(=O)Cn1ccc(N)nc1=O)c1ccccc1 (stereo not drawn)	i	i	i	i	nt
COc1ccc(-n2nc3c(N4CCC(C(=O)NCc5cccc(C)c5)CC4)nnc(C)c3c2C)cc1	nt	?	i	i	nt
Cc1cc(N2CCN(C(=O)c3ccco3)CC2)n2ncnc2n1	i	i	i	i	nt
O=C(COC(=O)CNC(=O)c1sc2ccccc2c1Cl)Nc1c(Cl)cc(Cl)cc1Cl	i	40	i	i	i
CCCc1c(C(=O)N/N=C/c2ccc(OC)c(OCc3ccccc3)c2)nnn1-c1nonc1N	i	i	i	i	nt
Cc1n[nH]c(=O)c2c(NC(=O)CSc3nncn3C(C)C)oc(C)c12	i	i	i	i	nt
CN1CCN(S(=O)(=O)c2cccc(C(=O)Nc3ccc(Br)cc3Br)c2)CC1	i	i	i	i	nt
Cn1nc(C(=O)NCc2ccccc2)c2c1-c1ccccc1S(=O)(=O)C2	nt	i	i	i	nt
COc1ccc(/C=C2\SC(=O)N(CC(=O)Nc3ccc(F)cc3)C2=O)cc1O	i	19	i	i	i
COc1cccc(OCCNC(=O)c2cc([N+](=O)[O-])cc([N+](=O)[O-])c2)c1	i	i	i	i	nt
Cc1c(Cl)cccc1NC(=O)CCNC(=O)N1CC(=O)Nc2ccccc21	i	23	i	i	i
Cc1ccc(-c2cc(-c3ccc(F)cc3)n[nH]2)c(O)c1	i	i	i	i	nt
O=C(NC1CCS(=O)(=O)C1)c1c(NC(=O)C2COc3ccccc3O2)sc2c1CCCC2 (stereo not drawn)	i	40	i	i	i
Cc1ccc(CNC(=O)c2ccccc2NC(=O)CN2CC(C)OC(C)C2)cc1 (stereo not drawn)	i	i	i	i	nt
COc1ccc(/C=N/NC(=O)CN(C2=NS(=O)(=O)c3ccccc32)c2ccccc2)cc1OC	i	i	i	i	nt
COc1cc(NC(=S)NC(=O)C(C)C)ccc1NC(=O)c1cc2ccccc2o1	i	i	nt	nt	nt
Cc1ccc(Cl)cc1NC(=O)C(=O)N/N=C/c1ccc2c(c1)OCO2	i	40	i	i	i
O=C(NCCN1CCCC1)c1ccc(Cn2c(=S)[nH]c3cc4c(cc3c2=O)OCO4)cc1	i	25	i	i	i
O=C(COc1ccc(/C=N/NC(=O)c2cc3ccccc3o2)cc1Br)Nc1ccccc1	i	66	i	i	i
Cc1cc(C)n(C(=O)N(c2ccccc2)c2ccccc2)n1	i	i	i	i	nt
